Assay results: ChEMBL document CHEMBL1150775, “Synthesis and evaluation of estrogen agonism of diaryl 4,5-dihydroisoxazoles, 3-hydroxyketones, 3-methoxyketones, and 1,3-diketones: a compound set forming a 4D molecular library” (J Med Chem, 2008)

Tests used:
Format in all cases: cell-based
[1] = target: T1, Estrogen receptor (Homo sapiens) (UniProt P03372); assay: Activation of human estrogen receptor alpha expressed in HEK293 cells at 10 uM beta-galactosidase reporter gene assay relative to control
T1 sequence (whole entry): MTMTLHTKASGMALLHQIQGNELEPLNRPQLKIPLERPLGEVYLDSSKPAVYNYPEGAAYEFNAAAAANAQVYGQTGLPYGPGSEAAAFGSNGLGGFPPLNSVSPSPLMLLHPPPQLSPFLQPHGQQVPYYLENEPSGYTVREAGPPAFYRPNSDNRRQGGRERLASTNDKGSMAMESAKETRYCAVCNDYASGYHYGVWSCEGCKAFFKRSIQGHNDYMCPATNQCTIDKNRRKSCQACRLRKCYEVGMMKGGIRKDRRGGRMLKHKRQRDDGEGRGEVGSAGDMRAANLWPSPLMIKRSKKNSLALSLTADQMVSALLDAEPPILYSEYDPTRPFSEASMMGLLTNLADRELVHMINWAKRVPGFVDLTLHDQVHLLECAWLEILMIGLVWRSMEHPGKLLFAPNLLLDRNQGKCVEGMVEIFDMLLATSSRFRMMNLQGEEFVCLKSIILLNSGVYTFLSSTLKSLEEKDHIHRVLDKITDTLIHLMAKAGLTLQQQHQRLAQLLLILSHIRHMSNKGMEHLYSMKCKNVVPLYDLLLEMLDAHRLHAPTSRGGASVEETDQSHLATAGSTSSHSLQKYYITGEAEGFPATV
How it was run: (§1)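 Luciferase reporter in transiently transfected HEK293 cells. Cells received 5 ng ERα or ERβ vector, ERE2-TATA luciferase reporter and pCMVβ by calcium phosphate for 4 h. Compound at 10 µM for 24 h in phenol-free medium with delipidated serum. β-Gal-normalized luciferase expressed as fold activation over vehicle (0.1% v/v). Means ± SEM of ≥3 transfections.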

[2] = target: T1, Estrogen receptor (Homo sapiens); assay: Activation of human estrogen receptor alpha expressed in HEK293 cells at 10 uM in presence of ICI-182780 beta-galactosidase reporter gene assay relative to control
How it was run: (§2)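 Antagonism format: transfection as for the agonist assay (ERα or ERβ vector, ERE2-TATA-LUC, pCMVβ; 4 h). Medium then contained 10 µM compound plus 1000 nM ICI-182,780 or vehicle for 24 h. β-Gal-normalized luciferase given as fold activation relative to vehicle. Means ± SEM of ≥3 independent transfections.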

[3] = target: T1, Estrogen receptor (Homo sapiens); assay: Activation of human estrogen receptor alpha expressed in HEK293 cells at 10 uM by beta-galactosidase reporter gene assay relative to 3,17 beta-estradiol
How it was run: (§3)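 HEK293 cells seeded a day ahead in phenol-free DMEM with 5% delipidated FBS. Calcium phosphate transfection for 4 h with 5 ng ERα or ERβ expression vector, 75 ng pERE2TATA-LUC reporter and 20 ng pCMVβ control. Test compound at 10 µM (vehicle 0.1% v/v) for 24 h. Luciferase normalized to β-galactosidase. Activity = 100% × (test − vehicle)/(10 nM E2 − vehicle). Mean of ≥3 independent transfections.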

[4] = target: Estrogen receptor beta (Homo sapiens) (UniProt Q92731); assay: Activation of human estrogen receptor beta expressed in HEK293 cells at 10 uM beta-galactosidase reporter gene assay relative to 3,17-beta-estradiol; how it was run: as §3
Chain of Estrogen receptor beta (Homo sapiens) (Q92731 whole entry): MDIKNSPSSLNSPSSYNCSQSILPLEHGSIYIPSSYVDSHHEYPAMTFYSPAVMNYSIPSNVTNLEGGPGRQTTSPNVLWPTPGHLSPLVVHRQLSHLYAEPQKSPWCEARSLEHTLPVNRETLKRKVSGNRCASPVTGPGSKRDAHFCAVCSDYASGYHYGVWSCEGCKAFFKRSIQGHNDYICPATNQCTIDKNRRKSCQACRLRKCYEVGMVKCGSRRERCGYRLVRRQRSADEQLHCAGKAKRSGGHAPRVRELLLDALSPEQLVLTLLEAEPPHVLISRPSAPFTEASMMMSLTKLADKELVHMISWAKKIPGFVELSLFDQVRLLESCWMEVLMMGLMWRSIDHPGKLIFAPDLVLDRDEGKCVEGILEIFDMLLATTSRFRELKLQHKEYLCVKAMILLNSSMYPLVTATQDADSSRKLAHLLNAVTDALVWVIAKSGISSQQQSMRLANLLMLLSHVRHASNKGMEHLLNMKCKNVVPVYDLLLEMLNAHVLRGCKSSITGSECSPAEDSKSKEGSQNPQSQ

[5] = target: Estrogen receptor beta (Homo sapiens) (UniProt Q92731); assay: Activation of human estrogen receptor beta expressed in HEK293 cells at 10 uM beta-galactosidase reporter gene assay relative to control; how it was run: as §1
[6] = target: Estrogen receptor beta (Homo sapiens) (UniProt Q92731); assay: Activation of human estrogen receptor beta expressed in HEK293 cells at 10 uM in presence of ICI-182781 beta-galactosidase reporter gene assay relative to control; how it was run: as §2

| Compound | Activity [1] | Activity [2] | Activity [3] [%] | Activity [4] [%] | Activity [5] | Activity [6] |
| --- | --- | --- | --- | --- | --- | --- |
| c1ccc(CCC2=NOC(CCc3ccccc3)C2)cc1 (single isomer, unassigned; 18b) | 126 | 1 | 43.9 | -0.4 |  |  |
| O=C(CCc1ccccc1)CC(=O)Cc1ccccc1 | 8.7 | 1 | 24.3 | 1.4 |  |  |
| CS(C)=C(C(=O)Cc1ccccc1)C(=O)Cc1ccccc1 |  |  | 0.5 | -0.4 |  |  |
| c1ccc(CCC2CC(Cc3ccccc3)=NO2)cc1 (configuration not stated) |  |  | 7 | 1.2 |  |  |
| Oc1cccc(CCC2=NOC(Cc3ccccc3)C2)c1 (single isomer, unassigned) |  |  | 19.2 | 6.7 |  |  |
| COc1ccc(CC2CC(CCc3ccccc3)=NO2)cc1 (single isomer, unassigned; 50b) |  |  | 16.1 | 13.2 |  |  |
| Oc1cccc(CCC2=NOC(Cc3ccccc3)C2)c1 (configuration not stated) |  |  | 15.7 | -2.5 |  |  |
| Oc1ccccc1CCC1=NOC(Cc2ccc(F)cc2)C1 (single isomer, unassigned; 73b) |  |  | 11.1 | -2.4 |  |  |
| CS(C)=C(C(=O)CCc1ccccc1)C(=O)c1ccccc1 |  |  | -2.5 | 3.3 |  |  |
| COc1ccc(CC2CC(CCc3ccccc3)=NO2)cc1 (single isomer, unassigned; 50a) |  |  | 0.8 | 10.6 |  |  |
| O=C(CCc1ccccc1)CC(=O)CCc1ccccc1 |  |  | 0.6 | 0.3 |  |  |
| c1ccc(CCC2CC(c3ccccc3)=NO2)cc1 (single isomer, unassigned; 10b) |  |  | 1.1 | -6 |  |  |
| Oc1ccc(CC2CC(CCc3ccccc3)=NO2)cc1 (single isomer, unassigned; 69a) |  |  | 34.2 | 9.1 |  |  |
| CS(C)=C(C(=O)CCCc1ccccc1)C(=O)Cc1ccccc1 |  |  | 3.7 | -1.7 |  |  |

Second part, the compound after the results:

| Activity [1] | Activity [2] | Activity [3] [%] | Activity [4] [%] | Activity [5] | Activity [6] | Compound |
| --- | --- | --- | --- | --- | --- | --- |
| 26.1 | 1.1 | 23.9 | 0.4 |  |  | COC(CC(=O)Cc1cccc2ccccc12)Cc1cccc2ccccc12 (single isomer, unassigned; 64b) |
|  |  | 28.5 | 4 |  |  | COc1ccc(CC(CC(=O)CCc2ccccc2)OC)cc1 (configuration not stated) |
|  |  | 4.3 | 0.2 |  |  | O=C(Cc1ccccc1)CC(O)CCc1ccccc1 (configuration not stated) |
|  |  | 91.4 | 147 |  |  | O=C(CCCc1ccccc1)CC(O)c1ccccc1 (single isomer, unassigned; 24a) |
|  |  | 3.1 | -14.6 |  |  | COC(CCc1ccccc1)CC(=O)CCCc1ccccc1 (configuration not stated) |
|  |  | 4.5 | -0.5 |  |  | COC(CC(=O)Cc1ccc(F)cc1)Cc1cccc2ccccc12 (single isomer, unassigned; 62b) |
| 22.9 | 1.6 | 48.1 | 4.7 | 4.2 | 0.7 | COC(CC(=O)Cc1ccccc1)Cc1ccc2ccccc2c1 (racemic) |
|  |  | 5.4 | 9.7 |  |  | O=C(CC(=O)c1ccccc1)Cc1ccccc1 |
|  |  | 24.7 | 9.1 |  |  | O=C(CCCc1ccccc1)CC(O)Cc1ccccc1 (configuration not stated) |
|  |  | 38.1 | 25.8 |  |  | COC(CCc1ccccc1)CC(=O)c1ccccc1 (configuration not stated) |
|  |  | 3.5 | -0.5 |  |  | COc1ccccc1CC(=O)CC(Cc1ccc2ccccc2c1)OC (single isomer, unassigned; 66a) |
|  |  | 12.1 | 1.7 |  |  | O=C(CCc1ccccc1)CC(O)Cc1cccc2ccccc12 (configuration not stated) |
